Assay results of several laboratories.
Compare with care: the assays were run in different laboratories. ≈ marks a conversion by molar mass, not a printed value.

COc1cccc2c1C(=O)c1c(O)c3c(c(O)c1C2=O)C[C@@](O)(C(=O)CO)C[C@@H]3O[C@H]1C[C@H](N)[C@H](O)[C@H](C)O1
IC50 (SK-MEL; cell growth or viability; 48 h): 1.1 µg/mL

Cc1ccc(-c2nc3ccc(C)cn3c2CC(=O)N(C)C)cc1
MIC (Mycobacterium kansasii; microbial growth; 6 days): > 50 µM

COC(=O)c1cc(-c2cccc(NC(=O)Nc3ccc(C(F)(F)F)cc3)c2)on1
MIC (Acinetobacter baumannii; microbial growth, broth dilution; BAA1605): > 64 µg/mL

Cl.O[C@]12C=C(c3nccc4c3[nH]c3ccccc34)[C@@H]3CCN(CCCC/C=C\CC1)C[C@@]31C[C@@H]3/C=C\CCCCN3[C@H]12
IC50 (SK-MEL; cell growth or viability, neutral red; 48 h): 0.57 µg/mL

COC(=O)c1cc(-c2cccc(NC(=S)NC3CCCCC3)c2)on1
MIC (Acinetobacter baumannii; microbial growth, broth dilution; BAA1605): > 64 µg/mL

Cl.Oc1cccc2c1[nH]c1c(C3=CC4(O)CC/C=C\CCCCN5CCC3C3(CC6/C=C\CCCCN6C43)C5)nccc12 (single isomer, unassigned; (+))
IC50 (SK-MEL; cell growth or viability, neutral red; 48 h): 0.78 µg/mL

CO[C@H]1/C=C/O[C@@]2(C)Oc3c(C)c(O)c4c(O)c(c(/C=N/N5CCN(C)CC5)c(O)c4c3C2=O)NC(=O)/C(C)=C\C=C\[C@H](C)[C@H](O)[C@@H](C)[C@@H](O)[C@@H](C)[C@H](OC(C)=O)[C@@H]1C
MIC (Mycobacterium kansasii; microbial growth; 6 days): < 0.78 µM

COc1ccc(/C=C\c2cc(F)c(OC)c(OC)c2)cc1O
GI50 (BXPC-3; cell growth or viability, SRB; 48 h): 0.745 µg/mL (≈ 2.45 µM)

COc1ccc2[nH]cc(CCNc3nccc(Nc4cccc5c4ccn5C)n3)c2c1
IC50 (BXPC-3; cell growth or viability, fluorescence; 72 h): 0.008 µM

COc1c(C)c2c(c(O)c1C/C=C(\C)CCC(=O)O)C(=O)OC2
EC50 (Enterovirus B; viral replication, inhibitor; Vero, B4): > 100 µM

CN[C@@H]1[C@H](O)[C@H](NC)[C@H]2O[C@@]3(O)C(=O)C[C@@H](C)O[C@H]3O[C@@H]2[C@H]1O
MIC (Proteus mirabilis; microbial growth, broth dilution; ATCC25933): > 200 µg/mL

C=C1CC[C@H](O)C/C1=C/C=C1\CCC[C@]2(C)[C@@H]([C@H](C)CCCC(C)C)CC[C@@H]12
EC50 (Hepatitis C virus; viral replication, inhibitor, luciferase; GETYPE2A; 5 days, replicon): 8.45 µM

C1COCCN1.COc1ccc(/C=C\c2cc(I)c(OC)c(I)c2)cc1OP(=O)(O)O
GI50 (BXPC-3; cell growth or viability, SRB; 48 h): 0.35 µg/mL

CC1CC(C)(C)CC2(C1)SC(C)C(=O)N2NC(=O)c1[nH]c2ccc(Cl)cc2c1-c1ccccc1 (stereo not shown)
EC50 (Enterovirus B; viral replication, inhibitor; Vero, B4): > 100 µM

N#CC(C#N)=NNc1cccc(Cl)c1
IC50 (human Hepatocyte; cell growth or viability): 4.81 µM

COC(=O)c1cc(-c2cccc(NC(=S)Nc3ccccc3Cl)c2)on1
MIC (Acinetobacter baumannii; microbial growth, broth dilution; BAA1605): > 64 µg/mL
